Results gathered from unrelated publications.
Compare with care: the assays were run in different laboratories.
Target: Serine/threonine-protein kinase NLK (NLK, Homo sapiens, UniProt Q9UBE8)
Sequence (Q9UBE8 1-527, as in one of the studies): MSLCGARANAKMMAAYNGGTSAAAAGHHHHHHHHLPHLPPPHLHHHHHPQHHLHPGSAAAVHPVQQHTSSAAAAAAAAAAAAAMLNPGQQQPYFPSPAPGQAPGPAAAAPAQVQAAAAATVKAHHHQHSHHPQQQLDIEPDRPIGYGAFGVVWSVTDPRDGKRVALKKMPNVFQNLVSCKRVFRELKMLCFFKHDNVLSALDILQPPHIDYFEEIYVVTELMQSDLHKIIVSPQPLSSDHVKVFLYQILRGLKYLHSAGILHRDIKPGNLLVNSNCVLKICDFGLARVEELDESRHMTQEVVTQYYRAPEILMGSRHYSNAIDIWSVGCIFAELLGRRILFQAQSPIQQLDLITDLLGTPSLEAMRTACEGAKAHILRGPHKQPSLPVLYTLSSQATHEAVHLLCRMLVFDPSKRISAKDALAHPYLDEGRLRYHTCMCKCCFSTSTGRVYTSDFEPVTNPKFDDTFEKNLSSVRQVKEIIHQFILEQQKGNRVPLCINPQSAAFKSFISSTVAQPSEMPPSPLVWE

| Compound | read-out | technique | tested at | remaining binding |
| --- | --- | --- | --- | --- |
| Nc1ncc2c(n1)-c1c([nH]c3ccc(C#CC4CC4)cc13)CCCC2 | binding | competition with immobilised ligand | 1 µM | 85% |
| CNC(=O)[C@@H]1CC[C@@H](n2c(-c3ccc4cnccc4c3)nc3ccc(C(=O)NCc4cccc(C(N)=O)c4)cc32)C1 | binding | competition with immobilised ligand | 1 µM | 100% |
| N[C@@H]1CCN(c2nccc(-c3cnn4ncccc34)n2)C1 | binding | – | 1 µM | 100% |
| O=C(NCCCN1CCOCC1)c1ccc(Nc2nccc(-c3cc4ccccc4s3)n2)cc1 | binding | competition with immobilised ligand | 1 µM | 94% |
| CS(=O)(=O)NCC[C@H](NC(=O)c1cncc2c1cnn2-c1ccc(F)cc1)c1ccnc(S(C)(=O)=O)c1 | cell-free assay | competition with immobilised ligand | 1 µM | 100% |
| c1cnn2ncc(-c3ccnc(N4CCC45COC5)n3)c2c1 | binding | – | 1 µM | 87% |
| C[C@@H](c1ccc(-n2cnc3c(N)ncnc32)cc1)N1CCc2nn(C)c(Cc3ccccc3)c2C1=O | binding | competition with immobilised ligand | 0.1 µM | 80% |
| O=C(c1ccc(Nc2ncc(Cl)c(-c3ccc(Cl)s3)n2)cc1)N1CCC(N2CCCC2)CC1 | binding | competition with immobilised ligand | 1 µM | 98% |
| O=C1CCc2cc(Nc3cc(OC4CCOCC4)c([N+](=O)[O-])cc3Cl)ccc2N1 | cell-free assay | competition with immobilised ligand | 1 µM | 100% |
| CN(C)c1nccc(-c2cnn3ncccc23)n1 | binding | – | 1 µM | 100% |
| O=C(Nc1c[nH]nc1C(=O)NC1CCNCC1)c1cc(F)cc(F)c1 | binding | competition with immobilised ligand | 1 µM | 90% |
| Cc1c(C(=O)O)cc(-c2ccc(C3CCNCC3)cc2)c2ccc(-c3ccc(C(F)(F)F)cc3)cc12 | binding | competition with immobilised ligand | 1 µM | 100% |
| C[C@@H]1CCN(c2nccc(-c3cnn4ncccc34)n2)C1 | binding | – | 1 µM | 70% |
| O=C(O)[C@@H]1[C@@H](Cn2nnc3ccccc3c2=O)CC[C@H]1C(=O)c1ccc(OCCC2CCOCC2)cc1 | cell-free assay | competition with immobilised ligand | 1 µM | 86% |
| COc1ccnn2ncc(-c3ccnc(N(C)C)n3)c12 | binding | – | 1 µM | 87% |
| C=CC(=O)N1CCC(C(=O)NCC(=O)N2CCN(c3nc(-c4cnc(N)nc4C(F)F)nc(N4CCOCC4)n3)CC2)CC1 | binding | competition with immobilised ligand | 1 µM | 94% |
| O=C(NCc1ncc(C(F)(F)F)cc1Cl)c1ccc2c(c1)C1(CCS(=O)(=O)CC1)[C@@H](C1CC1)N2S(=O)(=O)c1ccc(F)cc1 | cell-free assay | competition with immobilised ligand | 1 µM | 89% |
| O=C(c1ccc(Nc2nccc(-c3cc4ccccc4s3)n2)cc1)N1CCC(N2CCCC2)CC1 | binding | competition with immobilised ligand | 1 µM | 93% |
| COc1cnc(Nc2cccc(S(N)(=O)=O)c2)nc1N1CCN(c2ccccc2)C(=O)C1 | binding | competition with immobilised ligand | 1 µM | 100% |
| c1cncc(-c2cccc(Nc3nccc(NC4CCCCC4)n3)c2)c1 | binding | competition with immobilised ligand | 10 µM | 67% |
| CNC(=O)c1ccc(Nc2ncc(C(F)(F)F)c(NCc3nccnc3N(C)S(C)(=O)=O)n2)cc1 | cell-free assay | competition with immobilised ligand | 0.1 µM | 100% |
| CN(CCCC(F)(F)F)c1nccc(-c2cnn3ncccc23)n1 | binding | – | 1 µM | 66% |
